Source: ChEMBL document CHEMBL2176912, “Diphenyl purine derivatives as peripherally selective cannabinoid receptor 1 antagonists” (J Med Chem, 2012)

Assays:
[1] = target: Cannabinoid receptor 2 (Homo sapiens, UniProt P34972); assay: Displacement of [3H]CP55940 from human CB2 receptor expressed in CHO-K1 cells; assay type: cell-based
[2] = target: T1, Cannabinoid receptor 1 (Homo sapiens, UniProt P21554); assay: Displacement of [3H]CP55940 from human CB1 receptor expressed in CHO-K1 cells; assay type: cell-based
T1 sequence (P21554 whole entry): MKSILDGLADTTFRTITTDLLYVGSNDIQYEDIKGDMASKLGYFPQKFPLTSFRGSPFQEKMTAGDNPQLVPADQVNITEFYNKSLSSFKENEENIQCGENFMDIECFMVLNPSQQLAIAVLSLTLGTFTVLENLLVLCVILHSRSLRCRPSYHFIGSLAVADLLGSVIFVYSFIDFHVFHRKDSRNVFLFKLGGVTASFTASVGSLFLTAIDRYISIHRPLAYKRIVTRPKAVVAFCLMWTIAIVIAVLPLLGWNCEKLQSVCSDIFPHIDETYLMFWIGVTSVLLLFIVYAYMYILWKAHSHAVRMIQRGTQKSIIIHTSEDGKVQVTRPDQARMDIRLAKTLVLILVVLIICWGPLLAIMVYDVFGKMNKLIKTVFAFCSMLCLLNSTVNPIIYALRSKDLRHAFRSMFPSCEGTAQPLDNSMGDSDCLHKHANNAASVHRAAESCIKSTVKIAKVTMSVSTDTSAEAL

[3] = tested on: MDCK; assay: Permeability from apical to basolateral side in dog MDCK cells expressing MDR-1 gene; assay type: ADME, cell-based, Canis lupus familiaris
How it was run: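 MDCK-mdr1 cells grown on Transwell-type filters for 4 days to confluence in DMEM/F12 with 10% FBS and antibiotics. Compound applied apically at 10 μM in HBSS with 25 mM D-glucose, HEPES-buffered to pH 7.4. Incubated 1 h at 37 °C; apical and basal samples quantified by LC-MS/MS (MRM). Averages of 2–3 measurements.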

[4] = tested on: CHO-K1; assay: Selectivity ratio of Ki for human CB2 receptor expressed in CHO-K1 cells to Ki for human CB1 receptor expressed in CHO-K1 cells
[5] = target: T1, Cannabinoid receptor 1; assay: Antagonist activity at human CB1 receptor transfected in CHO-K1 cells co-expressing Galphaq16 assessed as intracellular calcium mobilization using Calcein-4 AM by fluorescence assay; assay type: functional, cell-based
How it was run: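 CHO-K1 cells engineered to coexpress human CB1 and Gαq16. Calcium flux read with fluorescent dye Calcein-4 AM on a plate reader. Antagonism measured as rightward shift of the CP55940 concentration–response curve. Ke = [ligand]/(DR−1), where DR is the ratio of CP55940 EC50 with and without test agent. Values are averages of 3–6 measurements.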

[6] = tested on: Liver; assay: Metabolic stability in human liver S9 fraction assessed as compound remaining after 120 mins; assay type: ADME, subcellular; settings: s9, 2 h
How it was run: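 Pooled mixed-gender human hepatic S9 at 1 mg/mL. Compound at 10 μM final in 50 mM potassium phosphate pH 7.4 with 3 mM MgCl2 and NADPH regeneration (NADP 1 mM, glucose-6-phosphate 5 mM, G6PDH 1 unit/mL). Triplicates incubated 0, 15, 30, 60, 120 min, stopped with 3 vol acetonitrile, LC-MS/MS against matrix standard curves; percent remaining at 120 min.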

[7] = tested on: Plasma; assay: Metabolic stability in human plasma assessed as compound remaining after 60 mins; assay type: ADME, cell-free; settings: 1 h
How it was run: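 Pooled mixed-gender human plasma, 1 mL per sample at 37 °C. Compound at 10 μM final, sampled at 0, 30 and 60 min after 5 min preincubation. Reaction stopped with acetonitrile, LC-MS/MS quantitation; percent remaining at 60 min.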

[8] = tested on: Nucleic Acid; assay: Ratio of drug uptake in brain to plasma of Sprague-Dawley rat brain at 10 mg/kg, po after 60 mins; assay type: ADME, organism-based; set-up: dose 10 mg/kg, route oral; settings: 1 h
How it was run: (§1)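 Male Sprague–Dawley rats, 8 weeks old, dosed orally at 10 mg/kg in food-grade corn oil; 3–4 animals per time point. Plasma and unperfused brain collected post dose. Brain homogenized in 50:50 ethanol/water; plasma and homogenate extracted with acetonitrile and centrifuged. Analysed by LC-MS/MS against standards prepared in blank matrix. Ratio taken from brain and plasma concentrations.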

[9] = tested on: Nucleic Acid; assay: Ratio of drug uptake in brain to plasma of Sprague-Dawley rat brain at 10 mg/kg, po after 120 mins; assay type: ADME, organism-based; set-up: dose 10 mg/kg, route oral; settings: 2 h; how it was run: as §1
[10] = Drug uptake in Sprague-Dawley rat brain at 10 mg/kg, po after 120 mins; assay type: ADME, organism-based; set-up: dose 10 mg/kg, route oral; settings: read-out: Drug uptake
How it was run: (§2)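 Male Sprague–Dawley rats, 8 weeks old, given 10 mg/kg orally in food-grade corn oil. Three to four animals per time point. Plasma and unperfused brain collected at 0.5–8 h. Brain homogenized in 50:50 ethanol/water. Samples protein-precipitated with acetonitrile and analysed by LC-MS/MS on a C18 column against standards in blank matrix.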

[11] = Plasma concentration in Sprague-Dawley rat at 10 mg/kg, po after 60 mins; assay type: ADME, organism-based; set-up: dose 10 mg/kg, route oral; how it was run: as §2
[12] = Plasma concentration in Sprague-Dawley rat at 10 mg/kg, po after 120 mins; assay type: ADME, organism-based; set-up: dose 10 mg/kg, route oral; how it was run: as §2
[13] = tested on: Nucleic Acid; assay: Ratio of drug uptake in brain to plasma of Sprague-Dawley rat brain at 10 mg/kg, po after 480 mins; assay type: ADME, organism-based; set-up: dose 10 mg/kg, route oral; settings: 8 h; how it was run: as §1
[14] = Drug uptake in Sprague-Dawley rat brain at 10 mg/kg, po after 60 mins; assay type: ADME, organism-based; set-up: dose 10 mg/kg, route oral; settings: read-out: Drug uptake; how it was run: as §2
[15] = Drug uptake in Sprague-Dawley rat brain at 10 mg/kg, po after 30 mins; assay type: ADME, organism-based; set-up: dose 10 mg/kg, route oral; settings: read-out: Drug uptake; how it was run: as §2
[16] = tested on: Nucleic Acid; assay: Ratio of drug uptake in brain to plasma of Sprague-Dawley rat brain at 10 mg/kg, po after 240 mins; assay type: ADME, organism-based; set-up: dose 10 mg/kg, route oral; settings: 4 h; how it was run: as §1
[17] = Plasma concentration in Sprague-Dawley rat at 10 mg/kg, po after 30 mins; assay type: ADME, organism-based; set-up: dose 10 mg/kg, route oral; how it was run: as §2
[18] = Drug uptake in Sprague-Dawley rat brain at 10 mg/kg, po after 480 mins; assay type: ADME, organism-based; set-up: dose 10 mg/kg, route oral; settings: read-out: Drug uptake; how it was run: as §2
[19] = tested on: Nucleic Acid; assay: Ratio of drug uptake in brain to plasma of Sprague-Dawley rat brain at 10 mg/kg, po after 30 mins; assay type: ADME, organism-based; set-up: dose 10 mg/kg, route oral; settings: 0.5 h; how it was run: as §1
[20] = Plasma concentration in Sprague-Dawley rat at 10 mg/kg, po after 240 mins; assay type: ADME, organism-based; set-up: dose 10 mg/kg, route oral; how it was run: as §2
[21] = Drug uptake in Sprague-Dawley rat brain at 10 mg/kg, po after 240 mins; assay type: ADME, organism-based; set-up: dose 10 mg/kg, route oral; settings: read-out: Drug uptake; how it was run: as §2

Chain of Cannabinoid receptor 2 (P34972 whole entry): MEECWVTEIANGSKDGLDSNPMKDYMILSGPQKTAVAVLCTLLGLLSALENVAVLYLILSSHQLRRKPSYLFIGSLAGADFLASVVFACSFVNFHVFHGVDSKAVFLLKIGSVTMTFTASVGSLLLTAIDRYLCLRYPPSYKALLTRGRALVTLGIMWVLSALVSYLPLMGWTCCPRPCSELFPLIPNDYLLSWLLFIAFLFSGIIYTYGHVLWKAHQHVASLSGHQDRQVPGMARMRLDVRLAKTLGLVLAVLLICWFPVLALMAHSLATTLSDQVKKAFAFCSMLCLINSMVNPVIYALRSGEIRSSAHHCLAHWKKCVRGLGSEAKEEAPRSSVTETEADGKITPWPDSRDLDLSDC

Compound | Ki [1] [µM] | Ki [2] [nM] | Ratio Ki [4] | Ke [5] [nM] | further results
NC1(c2ccccc2)CCN(c2ncnc3c2nc(-c2ccccc2Cl)n3-c2ccc(Cl)cc2)CC1 | 1.66 | 11 | 151 | – | permeability [3]: < 1%
CCCCNC(=O)NC1(c2ccccc2)CCN(c2ncnc3c2nc(-c2ccccc2Cl)n3-c2ccc(Cl)cc2)CC1 | > 20 | 269 | – | – | –
CCNC(=O)NC1(c2ccccc2)CCN(c2ncnc3c2nc(-c2ccccc2Cl)n3-c2ccc(Cl)cc2)CC1 | 4.65 | 195 | 24 | – | –
CS(=O)(=O)N1CCC[C@H](Nc2ncnc3c2nc(-c2ccccc2Cl)n3-c2ccc(Cl)cc2)C1 | – | – | – | 6040 | –
NC(=O)C1(c2ccccc2)CCN(c2ncnc3c2nc(-c2ccccc2Cl)n3-c2ccc(Cl)cc2)CC1 | 5.51 | 1.79 | 3080 | 9 | permeability [3]: 6%; Stability [6]: > 90%; Stability [7]: > 90%
O=C(NC1CCN(c2ncnc3c2nc(-c2ccccc2Cl)n3-c2ccc(Cl)cc2)CC1)C(F)(F)F | – | – | – | 3.2 | –
CC(C)NC(=O)NC1(c2ccccc2)CCN(c2ncnc3c2nc(-c2ccccc2Cl)n3-c2ccc(Cl)cc2)CC1 | 8.95 | 337 | 27 | 46 | –
CCNC1(C(N)=O)CCN(c2ncnc3c2nc(-c2ccccc2Cl)n3-c2ccc(Cl)cc2)CC1 [OTENABANT] | – | – | – | – | permeability [3]: 40%
CC(C)(C)OC(=O)NC1CCN(c2ncnc3c2nc(-c2ccccc2Cl)n3-c2ccc(Cl)cc2)CC1 | 1.71 | 1.5 | 1140 | 11 | –
CC(C)NC(=O)NC1CCN(c2ncnc3c2nc(-c2ccccc2Cl)n3-c2ccc(Cl)cc2)CC1 | 2.45 | 14 | 175 | – | –
CCCCNC(=O)N1CCC(Nc2ncnc3c2nc(-c2ccccc2Cl)n3-c2ccc(Cl)cc2)CC1 | > 20 | 3340 | – | 71 | –
CC(C)(C)OC(=O)N1CCC(Nc2ncnc3c2nc(-c2ccccc2Cl)n3-c2ccc(Cl)cc2)CC1 | 14 | 24 | 568 | 92 | –
CS(=O)(=O)NC1CCN(c2ncnc3c2nc(-c2ccccc2Cl)n3-c2ccc(Cl)cc2)CC1 | 1.07 | 29 | 37 | – | –
CCCNC(=O)NC1CCN(c2ncnc3c2nc(-c2ccccc2Cl)n3-c2ccc(Cl)cc2)CC1 | 0.153 | 28 | 5 | – | –
CS(=O)(=O)NC1(c2ccccc2)CCN(c2ncnc3c2nc(-c2ccccc2Cl)n3-c2ccc(Cl)cc2)CC1 | – | – | 153 | 2.9 | BPR [8]: 0.08; BPR [9]: 0.1; permeability [3]: < 1%; concentration at 2 h [10]: 122 ng/mL; Stability [6]: > 90%; concentration at 1 h [11]: 767 ng/mL; concentration at 2 h [12]: 1190 ng/mL; BPR [13]: 0.1; concentration at 1 h [14]: 58 ng/mL; concentration at 0.5 h [15]: 38 ng/mL; Stability [7]: > 90%; BPR [16]: 0.11; concentration at 0.5 h [17]: 752 ng/mL; concentration at 8 h [18]: 89 ng/mL; BPR [19]: 0.05; concentration at 4 h [20]: 1650 ng/mL; concentration at 4 h [21]: 184 ng/mL
O=C(NC1CCN(c2ncnc3c2nc(-c2ccccc2Cl)n3-c2ccc(Cl)cc2)CC1)c1ccccc1 | – | – | – | 0.7 | –
CC(=O)N1CCC[C@@H](Nc2ncnc3c2nc(-c2ccccc2Cl)n3-c2ccc(Cl)cc2)C1 | – | – | – | 920 | –
CCCNC(=O)NC1(c2ccccc2)CCN(c2ncnc3c2nc(-c2ccccc2Cl)n3-c2ccc(Cl)cc2)CC1 | 7.78 | 220 | 35 | 99 | –
Cc1c(C(=O)N2CCC(C(N)=O)(c3ccccc3)CC2)nn(-c2ccc(Cl)cc2Cl)c1-c1ccc(Cl)cc1 | – | – | 1600 | 0.45 | permeability [3]: 8%
CC(=O)N1CCC[C@H](Nc2ncnc3c2nc(-c2ccccc2Cl)n3-c2ccc(Cl)cc2)C1 | – | – | – | 4450 | –
CC(C)(C)OC(=O)NC1(c2ccccc2)CCN(c2ncnc3c2nc(-c2ccccc2Cl)n3-c2ccc(Cl)cc2)CC1 | 13.9 | 7.1 | 1960 | – | permeability [3]: < 1%
CS(=O)(=O)N1CCC[C@@H](Nc2ncnc3c2nc(-c2ccccc2Cl)n3-c2ccc(Cl)cc2)C1 | – | – | – | 346 | –
CCNC(=O)N1CCC[C@H](Nc2ncnc3c2nc(-c2ccccc2Cl)n3-c2ccc(Cl)cc2)C1 | – | – | – | 1150 | –
CCCCNC(=O)NC1CCN(c2ncnc3c2nc(-c2ccccc2Cl)n3-c2ccc(Cl)cc2)CC1 | 1.55 | 25 | 62 | – | –
CC(C)(C)NC(=O)NC1(c2ccccc2)CCN(c2ncnc3c2nc(-c2ccccc2Cl)n3-c2ccc(Cl)cc2)CC1 | 20 | 25.5 | 784 | – | permeability [3]: < 1%; Stability [6]: 43%; Stability [7]: > 90%
CCNC(=O)N1CCC[C@@H](Nc2ncnc3c2nc(-c2ccccc2Cl)n3-c2ccc(Cl)cc2)C1 | – | – | – | 1500 | –
O=S(=O)(NC1CCN(c2ncnc3c2nc(-c2ccccc2Cl)n3-c2ccc(Cl)cc2)CC1)c1ccccc1 | 5.87 | 1.2 | 4890 | 0.3 | –
